Tested on: HEK-293T
Assay: Multiplex assay against HEK293T;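 for Population Tubulin-Different-Phenotype (%): share of the cells with healthy nuclei that show this phenotype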
Assay type: toxicity, cell-based
Details: human
Summary of the method: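 Tubulin, mitochondrial-mass and membrane-permeability phenotypes are per cents of healthy-nucleus cells. Cells were gated by CellPathfinder machine learning into Hoechst high-intensity objects or normal cells, normal cells into healthy, pyknosed or fragmented nuclei, and pyknosed cells into mitotic or apoptotic. Before that, live cells stained at seeding with Hoechst33342, BioTracker Green Microtubule Cytoskeleton Dye, MitoTracker Red and Annexin V Alexa Fluor 680 were imaged on a CQ1 microscope at 37°C and 5% CO2 after compound addition.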

[1] = 12 h, 1 µM, compound concentration 1 uM, replicate 1
[2] = 12 h, 1 µM, compound concentration 1 uM, replicate 2
[3] = 12 h, 10 µM, compound concentration 10 uM, replicate 1
[4] = 12 h, 10 µM, compound concentration 10 uM, replicate 2
[5] = 24 h, 1 µM, compound concentration 1 uM, replicate 1
[6] = 24 h, 1 µM, compound concentration 1 uM, replicate 2
[7] = 24 h, 10 µM, compound concentration 10 uM, replicate 1
[8] = 24 h, 10 µM, compound concentration 10 uM, replicate 2
[9] = 48 h, 1 µM, compound concentration 1 uM, replicate 1
[10] = 48 h, 1 µM, compound concentration 1 uM, replicate 2
[11] = 48 h, 10 µM, compound concentration 10 uM, replicate 1
[12] = 48 h, 10 µM, compound concentration 10 uM, replicate 2

Question: Which results are given for `Cc1cc(C)c(S(=O)(=O)N(Cc2ccc(-c3cccc(S(C)(=O)=O)c3)cc2)Cc2ccc(C(F)(F)F)o2)c(C)c1`?
Answer: Population Apoptotic (%) [1]: 47%; Population Fragmented Nuclei (%) [1]: 13%; Population Healthy Nuclei (%) [1]: 36%; Population Hoechst High Intensity Objects (%) [1]: 10%; Population Membrane Permeable-Phenotype (%) [1]: 3%; Population Mitochondria Different-Phenotype (%) [1]: 81%; Population Mitotic Cells (%) [1]: 52%; Population Normal (%) [1]: 89%; Population Pyknosed Nuclei (%) [1]: 49%; Population Tubulin-Different-Phenotype (%) [1]: 59%; Total Cell Count [1]: 263; Population Apoptotic (%) [2]: 13%; Population Fragmented Nuclei (%) [2]: 6%; Population Healthy Nuclei (%) [2]: 49%; Population Hoechst High Intensity Objects (%) [2]: 4%; Population Membrane Permeable-Phenotype (%) [2]: 9%; Population Mitochondria Different-Phenotype (%) [2]: 13%; Population Mitotic Cells (%) [2]: 86%; Population Normal (%) [2]: 95%; Population Pyknosed Nuclei (%) [2]: 43%; Population Tubulin-Different-Phenotype (%) [2]: 9%; Total Cell Count [2]: 213; Population Apoptotic (%) [3]: 52%; Population Fragmented Nuclei (%) [3]: 12%; Population Healthy Nuclei (%) [3]: 35%; Population Hoechst High Intensity Objects (%) [3]: 14%; Population Membrane Permeable-Phenotype (%) [3]: 10%; Population Mitochondria Different-Phenotype (%) [3]: 89%; Population Mitotic Cells (%) [3]: 47%; Population Normal (%) [3]: 85%; Population Pyknosed Nuclei (%) [3]: 51%; Population Tubulin-Different-Phenotype (%) [3]: 90%; Total Cell Count [3]: 216; Population Apoptotic (%) [4]: 6%; Population Fragmented Nuclei (%) [4]: 9%; Population Healthy Nuclei (%) [4]: 48%; Population Hoechst High Intensity Objects (%) [4]: 2%; Population Membrane Permeable-Phenotype (%) [4]: 5%; Population Mitochondria Different-Phenotype (%) [4]: 20%; Population Mitotic Cells (%) [4]: 93%; Population Normal (%) [4]: 97%; Population Pyknosed Nuclei (%) [4]: 41%; Population Tubulin-Different-Phenotype (%) [4]: 16%; Total Cell Count [4]: 145; Population Apoptotic (%) [5]: 43%; Population Fragmented Nuclei (%) [5]: 13%; Population Healthy Nuclei (%) [5]: 44%; Population Hoechst High Intensity Objects (%) [5]: 9%; Population Membrane Permeable-Phenotype (%) [5]: 2%; Population Mitochondria Different-Phenotype (%) [5]: 66%; Population Mitotic Cells (%) [5]: 56%; Population Normal (%) [5]: 90%; Population Pyknosed Nuclei (%) [5]: 42%; Population Tubulin-Different-Phenotype (%) [5]: 49%; Total Cell Count [5]: 304; Population Apoptotic (%) [6]: 9%; Population Fragmented Nuclei (%) [6]: 6%; Population Healthy Nuclei (%) [6]: 64%; Population Hoechst High Intensity Objects (%) [6]: 2%; Population Membrane Permeable-Phenotype (%) [6]: 10%; Population Mitochondria Different-Phenotype (%) [6]: 10%; Population Mitotic Cells (%) [6]: 90%; Population Normal (%) [6]: 97%; Population Pyknosed Nuclei (%) [6]: 29%; Population Tubulin-Different-Phenotype (%) [6]: 29%; Total Cell Count [6]: 261; Population Apoptotic (%) [7]: 52%; Population Fragmented Nuclei (%) [7]: 13%; Population Healthy Nuclei (%) [7]: 38%; Population Hoechst High Intensity Objects (%) [7]: 15%; Population Membrane Permeable-Phenotype (%) [7]: 9%; Population Mitochondria Different-Phenotype (%) [7]: 74%; Population Mitotic Cells (%) [7]: 47%; Population Normal (%) [7]: 84%; Population Pyknosed Nuclei (%) [7]: 48%; Population Tubulin-Different-Phenotype (%) [7]: 89%; Total Cell Count [7]: 225; Population Apoptotic (%) [8]: 11%; Population Fragmented Nuclei (%) [8]: 7%; Population Healthy Nuclei (%) [8]: 72%; Population Hoechst High Intensity Objects (%) [8]: 3%; Population Membrane Permeable-Phenotype (%) [8]: 6%; Population Mitochondria Different-Phenotype (%) [8]: 10%; Population Mitotic Cells (%) [8]: 88%; Population Normal (%) [8]: 96%; Population Pyknosed Nuclei (%) [8]: 19%; Population Tubulin-Different-Phenotype (%) [8]: 24%; Total Cell Count [8]: 187; Population Apoptotic (%) [9]: 46%; Population Fragmented Nuclei (%) [9]: 13%; Population Healthy Nuclei (%) [9]: 61%; Population Hoechst High Intensity Objects (%) [9]: 8%; Population Membrane Permeable-Phenotype (%) [9]: 4%; Population Mitochondria Different-Phenotype (%) [9]: 38%; Population Mitotic Cells (%) [9]: 53%; Population Normal (%) [9]: 91%; Population Pyknosed Nuclei (%) [9]: 25%; Population Tubulin-Different-Phenotype (%) [9]: 39%; Total Cell Count [9]: 387; Population Apoptotic (%) [10]: 9%; Population Fragmented Nuclei (%) [10]: 6%; Population Healthy Nuclei (%) [10]: 81%; Population Hoechst High Intensity Objects (%) [10]: 2%; Population Membrane Permeable-Phenotype (%) [10]: 7%; Population Mitochondria Different-Phenotype (%) [10]: 5%; Population Mitotic Cells (%) [10]: 90%; Population Normal (%) [10]: 97%; Population Pyknosed Nuclei (%) [10]: 11%; Population Tubulin-Different-Phenotype (%) [10]: 20%; Total Cell Count [10]: 474; Population Apoptotic (%) [11]: 45%; Population Fragmented Nuclei (%) [11]: 13%; Population Healthy Nuclei (%) [11]: 60%; Population Hoechst High Intensity Objects (%) [11]: 6%; Population Membrane Permeable-Phenotype (%) [11]: 7%; Population Mitochondria Different-Phenotype (%) [11]: 57%; Population Mitotic Cells (%) [11]: 54%; Population Normal (%) [11]: 93%; Population Pyknosed Nuclei (%) [11]: 25%; Population Tubulin-Different-Phenotype (%) [11]: 80%; Total Cell Count [11]: 302; Population Apoptotic (%) [12]: 16%; Population Fragmented Nuclei (%) [12]: 8%; Population Healthy Nuclei (%) [12]: 84%; Population Hoechst High Intensity Objects (%) [12]: 1%; Population Membrane Permeable-Phenotype (%) [12]: 3%; Population Mitochondria Different-Phenotype (%) [12]: 3%; Population Mitotic Cells (%) [12]: 84%; Population Normal (%) [12]: 98%; Population Pyknosed Nuclei (%) [12]: 6%; Population Tubulin-Different-Phenotype (%) [12]: 9%; Total Cell Count [12]: 367

Source: ChEMBL document CHEMBL4689842, “EUbOPEN Chemogenomics Library wave 1” (2021)
